According to PMC12900291 (European journal of medicinal chemistry, 2025):
“And” between values parts separate entries of the source, which are not always exact repeats. Identical values can stand only once.

What was measured:
[1] = target: T1, SERCA2a (Sus scrofa, UniProt P11607); experiment: NADH-coupled enzyme-linked Ca2+-ATPase activity assay in cardiac SR vesicles; type: biochemical, porcine; details: for Max increase (%): vs no compound
[2] = target: T1, SERCA2a; experiment: oxalate-based Ca2+-uptake; type: biochemical, porcine; details: cardiac SR
Method in brief: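 Porcine left-ventricular SR vesicles (30 μg/mL) were prepared by differential centrifugation. Buffer: 50 mM MOPS, 100 mM KCl, 30 mg/mL sucrose, 10 mM potassium oxalate, 2 μM Fluo-4, free Ca2+ at pCa 8.0, 6.2 or 5.4, test compound 0.048–50 μM (two-fold series). Incubation 20 min at 22 °C, dark; 5 mM MgATP start; Fluo-4 decrease (ex 485/em 520 nm) tracked 15 min. Basal pCa 8.0 rate subtracted; Hill fit gives EC50 and % effect.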

[3] = Intrinsic clearance; type: in vitro ADME, human; details: for Thalf: human liver S9 0.5 mg/mL, 1 μM compound, NADPH, 37 °C; for microsomal CLint at 1 μM: human, liver S9 fraction, pH 7.4
[4] = Ca2+-ATPase activity, [Ca2+]MAX (pCa 5.4), mean±SD, n=4-6
[5] = Ca2+-Uptake [Ca2+]MAX EC50 (μM), [Ca2+]MAX (pCa 5.4)
[6] = Ca2+-Uptake [Ca2+]MID EC50 (μM), [Ca2+]MID (pCa 6.2)
[7] = Ca2+-ATPase [Ca2+]MAX EC50 (μM), [Ca2+]MAX (pCa 5.4), cardiac SR
[8] = Ca2+-ATPase [Ca2+]MID EC50 (μM), [Ca2+]MID (pCa 6.2), cardiac SR

T1 sequence (P11607 1-997 isoform P11607-2): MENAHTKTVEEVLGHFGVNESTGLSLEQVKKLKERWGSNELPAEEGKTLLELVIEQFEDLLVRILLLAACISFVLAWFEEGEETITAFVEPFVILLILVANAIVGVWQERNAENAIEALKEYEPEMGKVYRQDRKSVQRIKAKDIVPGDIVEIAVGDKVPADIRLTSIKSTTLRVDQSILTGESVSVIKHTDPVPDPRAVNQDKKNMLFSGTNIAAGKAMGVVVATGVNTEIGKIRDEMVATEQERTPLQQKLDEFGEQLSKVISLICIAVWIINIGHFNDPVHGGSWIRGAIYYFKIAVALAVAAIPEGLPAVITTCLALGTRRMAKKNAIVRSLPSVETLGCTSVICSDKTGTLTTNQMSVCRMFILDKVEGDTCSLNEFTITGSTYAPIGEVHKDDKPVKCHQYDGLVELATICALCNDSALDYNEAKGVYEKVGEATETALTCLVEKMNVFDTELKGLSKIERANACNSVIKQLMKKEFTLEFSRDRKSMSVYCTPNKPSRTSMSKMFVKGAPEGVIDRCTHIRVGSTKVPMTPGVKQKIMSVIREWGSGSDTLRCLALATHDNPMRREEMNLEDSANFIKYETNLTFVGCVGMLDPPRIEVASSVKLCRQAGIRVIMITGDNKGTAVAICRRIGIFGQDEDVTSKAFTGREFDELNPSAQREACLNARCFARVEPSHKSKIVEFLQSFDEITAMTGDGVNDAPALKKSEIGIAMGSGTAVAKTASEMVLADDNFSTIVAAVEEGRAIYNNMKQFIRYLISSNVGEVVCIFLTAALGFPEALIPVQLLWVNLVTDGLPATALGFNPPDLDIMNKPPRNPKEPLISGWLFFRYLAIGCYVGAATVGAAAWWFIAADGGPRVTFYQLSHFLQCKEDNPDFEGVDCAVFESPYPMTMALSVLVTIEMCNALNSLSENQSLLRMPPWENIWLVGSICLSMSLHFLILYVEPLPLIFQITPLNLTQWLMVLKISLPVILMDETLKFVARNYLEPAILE

CCCN(Cc1ccccc1OC)C(=O)c1ccccc1F [Compound 12, 2-Fluoro-N-(2-methoxybenzyl)-N-propylbenzamide]
Max increase (%) [1, 4]: 40±10%

CCCN(Cc1ccccc1OC)C(=O)c1cccs1 [Compound 4, N-(2-Methoxybenzyl)-N-propylthiophene-2-carboxamide]
Max increase (%) [1, 4]: 30±14%

CCCN(Cc1ccccc1OC)C(=O)c1cccc(Cl)c1 [Compound 16, 3-Chloro-N-(2-methoxybenzyl)-N-propylbenzamide]
Max increase (%) [1, 4]: 61±9.4%

CCN(Cc1ccccc1OC)C(=O)c1cc(F)c(C)c(Br)c1 [Compound 54, 3-Bromo-N-ethyl-5-fluoro-N-(2-methoxybenzyl)-4-methylbenzamide]
Max decrease (%) [1, 4]: −70±3.4% | inhibition at 50 µM ([1]; read-out: inhibition of Ca2+-ATPase activity): 70%

CCCN(Cc1ccccc1OC)C(=O)c1cccc(Br)c1F [Compound 24, 3-Bromo-2-fluoro-N-(2-methoxybenzyl)-N-propylbenzamide]
EC50 [2, 5]: 1.4 ± 0.65 µM | EC50 [2, 6]: 0.83 ± 0.3 µM | Ca2+-Uptake [Ca2+]MAX % effect ([2]; [Ca2+]MAX (pCa 5.4)): 12±3.0% | Ca2+-Uptake [Ca2+]MID % effect ([2]; [Ca2+]MID (pCa 6.2)): 8.5±3.3% | Thalf [3]: 51.3 min | microsomal CLint at 1 μM [3]: 25 ± 4 µL/min/mg | EC50 [1, 7]: 3.4 ± 0.29 µM | EC50 [1, 8]: 3.3 ± 1.9 µM | Max increase (%) [1, 4]: 48±4.6% | Ca2+-ATPase [Ca2+]MAX % effect ([1]; [Ca2+]MAX (pCa 5.4), cardiac SR): 48±4.6% | Ca2+-ATPase [Ca2+]MID % effect ([1]; [Ca2+]MID (pCa 6.2), cardiac SR): 25±5.6%

CCN(Cc1ccccc1OC)C(=O)c1cccc(Br)c1 [Compound 51, 3-Bromo-N-ethyl-N-(2-methoxybenzyl)benzamide]
Max increase (%) [1, 4]: 46±6.3%

CCCN(Cc1ccccc1OC)C(=O)c1scc(C)c1C [Compound 2, N-(2-Methoxybenzyl)-3,4-dimethyl-N-propylthiophene-2-carboxamide]
Max increase (%) [1, 4]: 47±7.1%

COc1ccccc1CN(CCCF)C(=O)c1cc(C)c(C)s1 [Compound 39, N-(3-Fluoropropyl)-N-(2-methoxybenzyl)-4,5-dimethylthiophene-2-carboxamide]
Max increase (%) [1, 4]: 22% and 22±8.6%

COc1ccccc1CN(C)C(=O)c1cc(C)c(C)s1 [Compound 31, N-(2-Methoxybenzyl)-N,4,5-trimethylthiophene-2-carboxamide]
Max increase (%) [1, 4]: 52±9.2%

CCCN(Cc1ccccc1OC)C(=O)c1ccc(C)cc1 [Compound 11, N-(2-Methoxybenzyl)-4-methyl-N-propylbenzamide]
Max increase (%) [1, 4]: 61±7.0%

COc1ccccc1CNC(=O)c1cc(C)c(C)s1 [Compound 30, N-(2-methoxybenzyl)-4,5-dimethylthiophene-2-carboxamide]
Max increase (%) [1, 4]: 24±9.1%

CCCN(Cc1ccccc1OC)C(=O)c1cccc(OC)c1 [Compound 19, 3-Methoxy-N-(2-methoxybenzyl)-N-propylbenzamide]
Max increase (%) [1, 4]: 45±14%

CCCN(Cc1ccccc1OC)C(=O)c1ccccc1OC [Compound 18, 2-Methoxy-N-(2-methoxybenzyl)-N-propylbenzamide]
Max increase (%) [1, 4]: 27±9.3%

COc1ccccc1CN(CCC(F)F)C(=O)c1cc(C)c(C)s1 [Compound 40, N-(3,3-Difluoropropyl)-N-(2-methoxybenzyl)-4,5-dimethylthiophene-2-carboxamide]
Max increase (%) [1, 4]: 91% and 91±12.6%

COc1cccc2c1CN(C(=O)c1cc(C)c(C)s1)CC2 [Compound 42, (4,5-diMethylthiophen-2-yl)(8-methoxy-3,4-dihydroisoquinolin-2(1H)-yl)methanone]
Max increase (%) [1, 4]: 22% and 22±6.4%

COc1ccccc1CN(C(=O)c1cc(C)c(C)s1)C(C)C [Compound 34, N-Isopropyl-N-(2-methoxybenzyl)-4,5-dimethylthiophene-2-carboxamide]
Max increase (%) [1, 4]: 43±7.9%

CCCN(Cc1ccccc1OC)C(=O)c1cccc(Br)c1 [Compound 22, 3-Bromo-N-(2-methoxybenzyl)-N-propylbenzamide]
EC50 [2, 5]: 0.36 ± 0.14 µM | EC50 [2, 6]: 12.4 ± 8.4 µM | Ca2+-Uptake [Ca2+]MAX % effect ([2]; [Ca2+]MAX (pCa 5.4)): 11±3.8% | Ca2+-Uptake [Ca2+]MAX EC50 (μM) ([2]; [Ca2+]MAX (pCa 5.4)): decreased | Thalf [3]: 23.8 min | microsomal CLint at 1 μM [3]: 56 ± 9 µL/min/mg | EC50 [1, 7]: 1.5 ± 0.31 µM | EC50 [1, 8]: 1.4 ± 0.8 µM | Max increase (%) [1, 4]: 46±5.5%

COc1ccccc1CN(C(=O)c1cc(C)c(C)s1)C1CC1 [Compound 35, N-Cyclopropyl-N-(2-methoxybenzyl)-4,5-dimethylthiophene-2-carboxamide]
Max increase (%) [1, 4]: 46±8.9%

CCCN(Cc1ccccc1OC)C(=O)c1cccc(F)c1 [Compound 13, 3-Fluoro-N-(2-methoxybenzyl)-N-propylbenzamide]
Max increase (%) [1, 4]: 53±17%

CCCN(Cc1ccccc1F)C(=O)c1cc(C)c(C)s1 [Compound 48, N-(2-Fluorobenzyl)-4,5-dimethyl-N-propylthiophene-2-carboxamide]
Max increase (%) [1, 4]: 89% and 89±24%

CCCN(Cc1ccccc1OC)C(=O)c1cccc(Br)n1 [Compound 27, 6-Bromo-N-(2-methoxybenzyl)-N-propylpicolinamide]
Max increase (%) [1, 4]: 46±7.8%

COc1ccccc1CN(CCO)C(=O)c1cc(C)c(C)s1 [Compound 36, N-(2-Hydroxyethyl)-N-(2-methoxybenzyl)-4,5-dimethylthiophene-2-carboxamide]
Max increase (%) [1, 4]: abolished

CCCN(Cc1ccccc1)C(=O)c1cc(C)c(C)s1 [Compound 44, N-Benzyl-4,5-dimethyl-N-propylthiophene-2-carboxamide]
Max increase (%) [1, 4]: abolished activity

COc1ccccc1CN(CCC(F)(F)F)C(=O)c1cc(C)c(C)s1 [Compound 41, N-(2-Methoxybenzyl)-4,5-dimethyl-N-(3,3,3-trifluoropropyl)thiophene-2-carboxamide]
Max increase (%) [1, 4]: 75% and 75±8.6%

CCCN(Cc1ccccc1OC)C(=O)c1cc2ccccc2s1 [Compound 7, N-(2-Methoxybenzyl)-N-propylbenzo[b]thiophene-2-carboxamide]
Max increase (%) [1, 4]: 76% and 76±19%

CCCN(Cc1ccccc1OC)C(=O)c1cc(C)cs1 [Compound 3, N-(2-Methoxybenzyl)-4-methyl-N-propylthiophene-2-carboxamide]
Max increase (%) [1, 4]: 45±9.2%

CCCN(Cc1ccccc1OC)C(=O)c1ccsc1 [Compound 5, N-(2-Methoxybenzyl)-N-propylthiophene-3-carboxamide]
Max increase (%) [1, 4]: 29±8.4%

CCCN(Cc1ccccc1OC)C(=O)c1ccccc1C [Compound 9, N-(2-Methoxybenzyl)-2-methyl-N-propylbenzamide]
Max increase (%) [1, 4]: 28±10%

CCCN(Cc1ccccc1OC)C(=O)c1ccccc1Cl [Compound 15, 2-Chloro-N-(2-methoxybenzyl)-N-propylbenzamide]
Max increase (%) [1, 4]: 35±10%

CCCN(Cc1ccccc1OC)C(=O)c1ccccc1C(F)(F)F [Compound 20, N-(2-Methoxybenzyl)-N-propyl-2-(trifluoromethyl)benzamide]
Max increase (%) [1, 4]: 51% and 51±17%

CCCN(Cc1ccccc1OC)C(=O)c1ccc(Cl)s1 [Compound 6, 5-Chloro-N-(2-methoxybenzyl)-N-propylthiophene-2-carboxamide]
Max increase (%) [1, 4]: 37±9.4%

CCN(Cc1ccccc1OC)C(=O)c1ccc(F)c(Br)c1 [Compound 53, 3-Bromo-N-ethyl-4-fluoro-N-(2-methoxybenzyl)benzamide]
Max increase (%) [1, 4]: 45±8.4%

CCCN(Cc1ccccc1OC)C(=O)c1ccc(F)cc1 [Compound 14, 4-Fluoro-N-(2-methoxybenzyl)-N-propylbenzamide]
Max increase (%) [1, 4]: 55±11%

CCCN(Cc1ccccc1OC)C(=O)c1ccc(Cl)cc1 [Compound 17, 4-Chloro-N-(2-methoxybenzyl)-N-propylbenzamide]
Max increase (%) [1, 4]: 64±7.6%

CCCN(Cc1ccccc1OC)C(=O)c1cncc(Br)c1 [Compound 28, 5-Bromo-N-(2-methoxybenzyl)-N-propylnicotinamide]
Max increase (%) [1, 4]: 28±5.7%

CCCN(Cc1ccccc1OC)C(=O)c1ccnc(Br)c1 [Compound 29, 2-Bromo-N-(2-methoxybenzyl)-N-propylisonicotinamide]
Max increase (%) [1, 4]: 21±4.9%

CCCN(Cc1ccccc1OC)C(=O)c1cccc(C)c1 [Compound 10, N-(2-Methoxybenzyl)-3-methyl-N-propylbenzamide]
Max increase (%) [1, 4]: 59±13%

CCN(Cc1ccccc1OC)C(=O)c1cccc(Br)c1F [Compound 52, 3-Bromo-N-ethyl-2-fluoro-N-(2-methoxybenzyl)benzamide]
Max increase (%) [1, 4]: 46±7.4%

CCCN(Cc1ccncc1F)C(=O)c1cc(C)c(C)s1 [Compound 50, N-((3-Fluoropyridin-4-yl)methyl)-4,5-dimethyl-N-propylthiophene-2-carboxamide]
Max increase (%) [1, 4]: ablated activity
